Assay outcomes (PubChem BioAssay)
PfM18AAP inh: blocks P. falciparum M18 aspartyl aminopeptidase. AID 1822. 290,000 tested, 1.2% active. recombinant PfM18AAP, H-Glu-NHMec fluorogenic cleavage. inhibition, % at 7.35 µM;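 active = inhibition above the campaign mean inhibition over all tested compounds plus 3 SD, cut at about 28% in these data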
HKDC1 inhibitor: blocks human hexokinase HKDC1 activity. Q2TB90. recombinant HKDC1, G6PDH/diaphorase resazurin coupled fluorescence. inhibition, % at 20 µM. AID 493160. 340,000 tested, 0.16% active;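 active = inhibition above about 35% when tested at 20 µM, limit read from the data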
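Incubation: 90 min at room temperature in dark / Material: recombinant HKDC1 (HK5) hexokinase enzyme, produced in-house / Quantity: enzyme 5 µg/mL final / Compound: one dose of 20 µM, 1% DMSO / Reagent: glucose and ATP substrates / Buffer or medium: Tris pH 8.0 buffer with MgCl2, Tween-20, BSA, BME / Technique: resorufin fluorescence at 613 nm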
A3G deaminase: blocks human APOBEC3G single-stranded DNA deamination; Q9HC16; recombinant A3G, ssDNA deamination FAM/TAMRA fluorescence; inhibition, % at 20 µM; 330,000 tested, 0.28% active;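 active = inhibition of at least 40% at 20 µM, with no more than 30% in the related APOBEC3A deaminase screen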
SUMO HTRF inh: inhibitors of human SUMOylation (UBC9); P63279; HTRF SUMOylation assay, SAE1/SAE2 + UBC9, in vitro; inhibition, % at 35 µM; 290,000 tested, 0.36% active; AID 2006; in the data active = inhibition above about 50%, passing the limit was not always enough
Target sequence (P63279 whole entry, looked up): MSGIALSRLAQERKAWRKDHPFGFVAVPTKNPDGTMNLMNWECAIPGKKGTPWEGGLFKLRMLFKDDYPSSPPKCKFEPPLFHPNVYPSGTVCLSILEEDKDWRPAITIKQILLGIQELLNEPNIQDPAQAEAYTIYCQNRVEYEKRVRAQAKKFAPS
PfG6PD inh: PfG6PD (Plasmodium falciparum) enzyme inhibition; inhibition, % at 20 µM; PfGluPho enzyme, NADPH resazurin-diaphorase fluorescence; 350,000 tested, 0.78% active; AID 504690;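 active = inhibition reaching at least a set limit at 20 µM in the primary screen, cut at about 59% in these data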
A3A deaminase: blocks human APOBEC3A ssDNA deamination | P31941 | recombinant A3A, FAM/TAMRA ssDNA deamination fluorescence | inhibition, % at 20 µM | 330,000 tested, 0.41% active;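 active = at least 40% inhibition at 20 µM here, with at most 30% in a related deaminase screen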
Target sequence (P31941 whole entry, looked up): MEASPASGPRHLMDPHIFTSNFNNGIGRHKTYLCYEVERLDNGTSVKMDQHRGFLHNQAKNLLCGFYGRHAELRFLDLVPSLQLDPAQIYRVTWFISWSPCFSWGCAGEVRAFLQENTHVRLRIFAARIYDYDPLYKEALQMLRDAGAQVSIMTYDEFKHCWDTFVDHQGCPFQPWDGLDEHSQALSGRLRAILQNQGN
A3G conf: APOBEC3G (human) deaminase inhibition, confirmed. shares compounds with A3G deaminase. AID 493152. inhibition, % at 20 µM. 890 tested, 72% active. recombinant A3G ssDNA deaminase, UDG/FAM-TAMRA fluorescence;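 active = inhibition reaching a set limit in any replicate at 20 µM, the limit being 80% of the first screen's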
UDG A3G counter: inhibits E. coli UDG, flagging false APOBEC3G inhibitors; inhibition, % at 20 µM; UDG counterscreen, FAM/TAMRA oligo fluorescence; AID 504715; 710 tested, under 10 active; shares compounds with A3G deaminase;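 active = compounds giving 40% or more inhibition at 20 µM in any one of the three replicates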;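 also: inhibitors lower the FAM signal released by uracil excision and alkaline cleavage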
Target sequence (P12295 whole entry, looked up): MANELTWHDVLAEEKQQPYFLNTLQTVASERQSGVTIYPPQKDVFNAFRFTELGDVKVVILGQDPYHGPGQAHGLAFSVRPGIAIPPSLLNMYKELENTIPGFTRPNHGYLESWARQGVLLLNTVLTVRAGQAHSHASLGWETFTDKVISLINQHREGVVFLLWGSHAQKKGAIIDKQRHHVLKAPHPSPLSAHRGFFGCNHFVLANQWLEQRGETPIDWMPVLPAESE
HKDC1 act conf: HKDC1 (human) activation, single-dose confirmed; recombinant HKDC1, G6PDH/diaphorase resazurin fluorescence; hits give low values; 740 tested, 14% active; shares compounds with HKDC1 inhibitor; inhibition, % at 20 µM;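 active = inhibition at or below a set negative limit, negative inhibition meaning the enzyme was activated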
PfG6PD confirm: PfG6PD inhibition, single-dose confirmed; shares compounds with PfG6PD inh; recombinant PfGluPho, NADPH-diaphorase-resazurin fluorescence; inhibition, % at 20 µM; 2,400 tested, 34% active;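 active = inhibition of at least 50% at 20 µM in any single replicate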
Diaph ctr 10uM: diaphorase inhibition or oxidation at 10 uM NADPH | shares compounds with PfG6PD inh | diaphorase-coupled resazurin reduction, fluorescence, NADPH 10 uM | inhibition, % at 20 µM | 820 tested, 39% active | AID 504862;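 active = average inhibition reaching 50% or more with the compound at 20 µM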;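 also: resorufin red fluorescence formed as diaphorase reduces resazurin using NADPH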
Diaph ctr 30uM: inhibits diaphorase or oxidizes, flagging false PfG6PD hits | inhibition, % at 20 µM | 820 tested, 29% active | Diaphorase/resazurin coupled assay, resorufin fluorescence, 30 uM NADPH | shares compounds with PfG6PD inh;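 active = inhibition averaging 50% or more, tested at 20 µM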
Large screens that a line does not name were inactive (follow-up assays come after a bar, where shown). A selection: hits, their analogues and other compounds. The true share with any hit is near 2.4%.

COc1cccc(/C=N/NC(=O)c2cccc3ccccc23)c1	none
COc1cc(/C=C/C(=O)/C=C(O)/C=C/c2ccc(O)c(OC)c2)ccc1O	none (no result: PfM18AAP inh, SUMO HTRF inh)
COC(=O)[C@H](C)NC(=O)c1cc2c(cn1)[nH]c1ccccc12	A3G deaminase 50, PfG6PD inh 90 | A3G conf 77 | UDG A3G counter inactive | PfG6PD confirm 55 | Diaph ctr 10uM inactive | Diaph ctr 30uM inactive
CC(=NNc1nc2ccccc2o1)c1cc2ccccc2cn1	none (no result: PfM18AAP inh, A3G deaminase, SUMO HTRF inh, A3A deaminase) | HKDC1 act conf -77
O=C(c1nn(Cc2ccccc2)c(=O)c2ccccc12)N1CCc2ccccc2C1	none
O=C(/C=C/c1ccccc1)Nn1cnc2ccccc2c1=O	none
CCC1(C)CC(C(N)=S)CCO1 (stereo unspecified)	A3G deaminase 57, PfG6PD inh 81 | A3G conf 45 | UDG A3G counter inactive | PfG6PD confirm 64 | Diaph ctr 10uM inactive | Diaph ctr 30uM inactive
COc1ccc(N2C(=O)/C(=C/c3cccs3)NC2=S)cc1	A3G deaminase 60, PfG6PD inh 79 | A3G conf 39 | UDG A3G counter inactive | PfG6PD confirm 64 | Diaph ctr 10uM inactive | Diaph ctr 30uM inactive
CC1CCN(C(=S)c2ccc(O)cc2)CC1	none
CSc1nc2c(C)c(C)c(C)c(C)c2[nH]1	none
CCOC(=O)c1cc(-c2ccccc2)sc1NC(=O)c1ccc(OC)c(OC)c1	A3G deaminase 57, PfG6PD inh 78 | A3G conf 47 | UDG A3G counter inactive | PfG6PD confirm inactive
CCCN(CCC)C(=S)NC(=O)c1ccc(-c2ccccc2)cc1	none | HKDC1 act conf inactive
Cc1ccc(NC2Sc3ccccc3NC2=O)cc1 (stereo unspecified)	A3G deaminase 51 | A3G conf inactive | UDG A3G counter inactive
C[C@]12c3[nH]c4ccc(Cl)cc4c3CCN1C(=O)[C@@H](CC(=O)NCc1cccc(C(F)(F)F)c1)C[C@@H]2C(=O)N1CCOCC1	none (no result: PfM18AAP inh, SUMO HTRF inh) | HKDC1 act conf inactive
O=C(Oc1cccc2c(O)cccc12)c1ccccc1Cl	none (no result: PfM18AAP inh, A3G deaminase, SUMO HTRF inh, A3A deaminase)
C=CCn1c(=O)c2ccccc2n2c(=S)[nH]nc12	A3G deaminase 50 | A3G conf 80 | UDG A3G counter inactive
CC(C)CSc1n[nH]c(=S)s1	A3G deaminase 42 | A3G conf 90 | UDG A3G counter inactive
S=c1[nH]nc(-c2cc(-c3ccccc3)n[nH]2)n1/N=C/c1cccc(Cl)c1	A3G deaminase 53 (no result: SUMO HTRF inh) | A3G conf inactive | UDG A3G counter inactive
NC(=O)CSc1nc2cc(S(=O)(=O)N3CCOCC3)ccc2o1	A3G deaminase 43 (no result: PfM18AAP inh, SUMO HTRF inh) | A3G conf 24 | UDG A3G counter inactive
Nc1c(N)c2ccccc2oc1=O	none
CCOP(=O)(c1ccc(N(C)C)cc1)C(O)c1ccc(OC)cc1 (stereo unspecified)	HKDC1 inhibitor 56 | HKDC1 act conf inactive
Cc1ccc(S(=O)(=O)NNc2ccccc2)cc1	A3G deaminase 68, PfG6PD inh 65 | A3G conf 66 | PfG6PD confirm 47 | Diaph ctr 10uM inactive | Diaph ctr 30uM inactive
CCOC(=O)c1ccccc1NS(=O)(=O)c1ccc(C)cc1	none
C=C(C)Cn1c(-c2cccs2)n[nH]c1=S	A3G deaminase 55 | A3G conf 55 | UDG A3G counter inactive
CC(C)c1nnc(NC(=O)COc2ccc3c(c2)OCO3)s1	none
Cc1ccc(S(=O)(=O)N2CCCCC2)cc1C(=O)Nc1cccnc1	none
COc1cccc(CSc2nnc(-c3ccncc3)n2C)c1	none
O=C(Oc1cccc2cccnc12)c1cccc(N2C(=O)C3C4CCC(C4)C3C2=O)c1 (stereo unspecified)	none
CCN1CCN(C(=O)C2(NC(=O)Nc3ccccc3Cl)CCCCC2)CC1	none
CC(C)C1N=C(c2ccc3c(c2)OCO3)CC(c2ccccc2O)N1 (stereo unspecified)	none
O=C(N1CCOCC1)N1CCCN(C(=O)N2CCOCC2)CC1	none
CC(=O)Nc1ccc(S(=O)(=O)NNc2cccc(C)c2)cc1	A3G deaminase 61, PfG6PD inh 76 | A3G conf 62 | UDG A3G counter inactive | PfG6PD confirm 45 | Diaph ctr 10uM inactive | Diaph ctr 30uM inactive
c1cncc(-c2nn3c(Cn4cnc5ccccc54)nnc3s2)c1	A3G deaminase 53, PfG6PD inh 65 | A3G conf inactive | UDG A3G counter inactive | PfG6PD confirm inactive
COC(=O)c1sc(=S)n(-c2cccc(Cl)c2)c1N	A3G deaminase 54, PfG6PD inh 72 | A3G conf 30 | UDG A3G counter inactive | PfG6PD confirm inactive
CCN(CCS(=O)(=O)c1ccc(Cl)cc1)C(=O)Nc1ccccc1	none
CC1CCN(c2[nH]c(=S)c(C#N)c3c2CCCC3)CC1	none
S=c1[nH]nc(C2CCCCC2)n1/N=C/c1ccncc1	A3G deaminase 48 | A3G conf 68 | UDG A3G counter inactive
CN=c1nc(-c2ccccc2)n(-c2ccccc2)s1	A3G deaminase 79, PfG6PD inh 121 (no result: PfM18AAP inh, SUMO HTRF inh) | A3G conf 96 | UDG A3G counter inactive | PfG6PD confirm 111 | Diaph ctr 10uM inactive | Diaph ctr 30uM inactive
Cn1c(Cn2c3ccccc3c3ccccc32)n[nH]c1=S	none
